Measured values as given in ChEMBL document CHEMBL1138585, “Synthesis and evaluation of arylalkoxy- and biarylalkoxy-phenylamide and phenylimidazoles as potent and selective sphingosine-1-phosphate receptor subtype-1 agonists” (Bioorg Med Chem Lett, 2009).
Active and inactive are the calls of the source. No cut-off for these calls is given here.

System: Mus musculus
Experiment: Immunomodulatory activity in C57BL/6 mouse assessed as lymphopenia at 10 mg/kg, po after 6 hrs by complete blood count analysis
Assay type: functional
Summary of the method: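 The amino-alcohol (unphosphorylated) form was given orally to mice, in single doses from 0.3 to 10 mg/kg, with the main screen at 10 mg/kg. Circulating lymphocytes were counted 6 h post-dose. Lymphopenia was expressed as the percent decrease in circulating lymphocytes relative to a time-matched vehicle control group.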

Row | Structure (SMILES) | Activity
1 | C[C@](N)(CO)C(=O)Nc1ccc(OCCc2cccc3ccccc23)cc1 | inactive
2 | C[C@](N)(CO)C(=O)Nc1ccc(OCCc2ccc(-c3cccs3)cc2)cc1 | 78%
3 | CC(C)Oc1cccc(-c2ccc(NC(=O)[C@@](C)(N)CO)cc2)c1 | 23%
4 | C[C@](N)(CO)C(=O)Nc1ccc(OCCCCCc2ccccc2)cc1 | 64%
5 | CC(C)Oc1cccc(Oc2ccc(NC(=O)[C@@](C)(N)CO)cc2)c1 | inactive
6 | C[C@](N)(CO)C(=O)Nc1ccc(-c2ccc3c(c2)OCO3)cc1 | 40%
7 | COc1ccc(CCOc2ccc(NC(=O)[C@@](C)(N)CO)cc2)cc1 | inactive
8 | CC(C)c1cccc(-c2ccc(NC(=O)[C@@](C)(N)CO)cc2)c1 | 22%
9 | C[C@](N)(CO)C(=O)Nc1ccc(OCCCCc2cccs2)cc1 | 66%
10 | C[C@](N)(CO)C(=O)Nc1ccc(OCCc2ccc(-c3ccc(Cl)cc3)cc2)cc1 | inactive
11 | C[C@](N)(CO)C(=O)Nc1ccc(Oc2ccc(-c3ccccc3)cc2)cc1 | 81%
12 | C[C@](N)(CO)C(=O)Nc1ccc(OCCc2ccc(-c3ccccc3Cl)cc2)cc1 | 75%
13 | C[C@](N)(CO)C(=O)Nc1ccc(Oc2ccc(F)cc2)cc1 | inactive
14 | CCCCc1ccc(-c2ccc(NC(=O)[C@@](C)(N)CO)cc2)cc1 | inactive
15 | C[C@](N)(CO)C(=O)Nc1ccc(-c2ccccc2)cc1 | inactive
16 | CCCOc1cccc(-c2ccc(NC(=O)[C@@](C)(N)CO)cc2)c1 | 20%
17 | C[C@](N)(CO)C(=O)Nc1ccc(OCCc2ccc(Cl)c(Cl)c2)cc1 | 10%
18 | CC(C)c1cccc(Oc2ccc(NC(=O)[C@@](C)(N)CO)cc2)c1 | inactive
19 | C[C@](N)(CO)C(=O)Nc1ccc(Oc2cccc(C(F)(F)F)c2)cc1 | inactive
20 | CCCCOc1ccc(Oc2ccc(NC(=O)[C@@](C)(N)CO)cc2)cc1 | inactive
21 | CCCCOc1ccc(-c2ccc(NC(=O)[C@@](C)(N)CO)cc2)cc1 | inactive

Row | Structure (SMILES) | Activity
22 | CCc1ccc(-c2ccc(NC(=O)[C@@](C)(N)CO)cc2)cc1 | 29%
23 | C[C@](N)(CO)C(=O)Nc1ccc(OCCCCC2CCCCC2)cc1 | 74%
24 | Cc1ccc(-c2ccc(NC(=O)[C@@](C)(N)CO)cc2)cc1 | 18%
25 | C[C@](N)(CO)C(=O)Nc1ccc(OCCc2ccc(C(F)(F)F)cc2)cc1 | inactive
26 | C[C@](N)(CO)C(=O)Nc1ccc(OCCc2ccc(-c3ccncc3)cc2)cc1 | 78%
27 | C[C@](N)(CO)C(=O)Nc1ccc(OCCc2ccc(-c3cccc(C(F)(F)F)c3)cc2)cc1 | 51%
28 | COc1cccc(-c2ccc(NC(=O)[C@@](C)(N)CO)cc2)c1 | 34%
29 | C[C@](N)(CO)C(=O)Nc1ccc(Oc2ccccc2)cc1 | inactive
30 | C[C@](N)(CO)C(=O)Nc1ccc(Oc2cccc(OCc3ccccc3)c2)cc1 | 10%
31 | C[C@](N)(CO)C(=O)Nc1ccc(OCCc2ccc(-c3ccccc3C#N)cc2)cc1 | 78%
32 | CCOc1cccc(-c2ccc(NC(=O)[C@@](C)(N)CO)cc2)c1 | 15%
33 | C[C@](N)(CO)C(=O)Nc1ccc(Oc2ccc(Cl)cc2)cc1 | inactive
34 | CC(C)c1ccc(-c2ccc(CCOc3ccc(NC(=O)[C@@](C)(N)CO)cc3)cc2)cc1 | inactive
35 | CCCCOc1cccc(-c2ccc(NC(=O)[C@@](C)(N)CO)cc2)c1 | 16%
36 | C[C@](N)(CO)C(=O)Nc1ccc(OCCc2ccc(-c3cccnc3)cc2)cc1 | 60%
37 | CCOc1ccc(CCOc2ccc(NC(=O)[C@@](C)(N)CO)cc2)cc1 | inactive
38 | CCOc1ccc(-c2ccc(CCOc3ccc(NC(=O)[C@@](C)(N)CO)cc3)cc2)cc1 | 10%
39 | CCCCOc1cccc(Oc2ccc(NC(=O)[C@@](C)(N)CO)cc2)c1 | inactive
40 | C[C@](N)(CO)C(=O)Nc1ccc(OCCc2ccc(-c3ccoc3)cc2)cc1 | 68%
41 | C[C@](N)(CO)C(=O)Nc1ccc(OCCc2ccc(-c3ccccc3)cc2)cc1 | 81%
